From ChEMBL document CHEMBL1629643, “Naturally occurring Class A ss-lactamases from the Burkholderia cepacia complex” (Antimicrob Agents Chemother, 2009)
≈ marks a conversion by molar mass, not a printed value.

Key:
Type in all cases: functional
[1] = tested on: Burkholderia cenocepacia; experiment: Antimicrobial activity against Burkholderia cenocepacia 07-34 expressing beta-lactamase PenB1
In short: (§1)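 MICs measured by broth microdilution and by Etest on clinical B. cenocepacia isolates grown for 18 h in Trypticase soy broth (30°C and 37°C). Susceptibility was read against CLSI guidelines.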

[2] = tested on: Burkholderia cenocepacia; experiment: Antimicrobial activity against Burkholderia cenocepacia 09-54 expressing beta-lactamase PenB2; in short: as §1
[3] = tested on: Burkholderia cenocepacia; experiment: Antimicrobial activity against Burkholderia cenocepacia 212 expressing beta-lactamase PenB3; in short: as §1
[4] = tested on: Burkholderia cenocepacia; experiment: Antimicrobial activity against Burkholderia cenocepacia 5007902 expressing beta-lactamase PenB4; in short: as §1
[5] = tested on: Burkholderia cenocepacia; experiment: Antimicrobial activity against Burkholderia cenocepacia 07-34 expressing beta-lactamase PenB1 in presence of 4 ug/ml beta-lactamase inhibitor clavulanic acid
In short: (§2)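 Cultured in Trypticase soy broth at 30°C and 37°C for 18 h. MICs by broth microdilution and Etest, read against CLSI guidelines.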

[6] = tested on: Burkholderia cenocepacia; experiment: Antimicrobial activity against Burkholderia cenocepacia 09-54 expressing beta-lactamase PenB2 in presence of 4 ug/ml beta-lactamase inhibitor clavulanic acid; in short: as §2
[7] = tested on: Burkholderia cenocepacia; experiment: Antimicrobial activity against Burkholderia cenocepacia 212 expressing beta-lactamase PenB3 in presence of 4 ug/ml beta-lactamase inhibitor clavulanic acid; in short: as §2
[8] = tested on: Burkholderia cenocepacia; experiment: Antimicrobial activity against Burkholderia cenocepacia 5007902 expressing beta-lactamase PenB4 in presence of 4 ug/ml beta-lactamase inhibitor clavulanic acid; in short: as §2
[9] = tested on: Escherichia coli; experiment: Antimicrobial activity against Escherichia coli TOP10 harboring beta-lactamase PenB1
In short: (§3)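 MICs by broth microdilution and Etest, interpreted per CLSI guidelines. Strains tested were host E. coli TOP10, and TOP10 carrying pBcSau13 (pBK-CMV vector, kanamycin-resistant) holding a Sau3AI fragment of B. cenocepacia 212 DNA that encodes PenB1.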

[10] = tested on: Escherichia coli; experiment: Antimicrobial activity against Escherichia coli TOP10 harboring beta-lactamase PenB1 in presence of 4 ug/ml beta-lactamase inhibitor clavulanic acid
In short: (§4)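 E. coli TOP10 host, either plain or carrying the pBK-CMV clone pBcSau13 with the B. cenocepacia 212 insert. MICs by broth microdilution and Etest, read against CLSI guidelines.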

[11] = tested on: Escherichia coli; experiment: Antimicrobial activity against Escherichia coli TOP10; in short: as §3
[12] = tested on: Escherichia coli; experiment: Antimicrobial activity against Escherichia coli TOP10 in presence of 4 ug/ml beta-lactamase inhibitor clavulanic acid; in short: as §4

SMILES	MIC [1] [µg/mL]	MIC [2] [µg/mL]	MIC [3] [µg/mL]	MIC [4] [µg/mL]	MIC [5] [µg/mL]	MIC [6] [µg/mL]	MIC [7] [µg/mL]	MIC [8] [µg/mL]	MIC [9] [µg/mL]	MIC [10] [µg/mL]	MIC [11] [µg/mL]	MIC [12] [µg/mL]
CO/N=C(\C(=O)N[C@@H]1C(=O)N2C(C(=O)[O-])=C(C[N+]3(C)CCCC3)CS[C@H]12)c1csc(N)n1	32 (≈ 66.6 µM)	64 (≈ 133 µM)	64 (≈ 133 µM)	1 (≈ 2.08 µM)	–	–	–	–	–	–	–	–
CC1(C)S[C@@H]2[C@H](NC(=O)[C@H](N)c3ccc(O)cc3)C(=O)N2[C@H]1C(=O)O [AMOXICILLIN]	512 (≈ 1400 µM)	512 (≈ 1400 µM)	512 (≈ 1400 µM)	512 (≈ 1400 µM)	512	512	512	512	512 (≈ 1400 µM)	16	4 (≈ 10.9 µM)	4
C[C@H]1[C@H](NC(=O)/C(=N\OC(C)(C)C(=O)O)c2csc(N)n2)C(=O)N1S(=O)(=O)O [AZTREONAM]	4 (≈ 9.19 µM)	512 (≈ 1180 µM)	512 (≈ 1180 µM)	16 (≈ 36.7 µM)	–	–	–	–	0.5 (≈ 1.15 µM)	–	–	–
CO/N=C(\C(=O)N[C@@H]1C(=O)N2C(C(=O)O)=C(COC(C)=O)CS[C@H]12)c1csc(N)n1 [CEFOTAXIME]	1 (≈ 2.2 µM)	512 (≈ 1120 µM)	512 (≈ 1120 µM)	4 (≈ 8.78 µM)	–	–	–	–	0.25 (≈ 0.549 µM)	–	0.06 (≈ 0.132 µM)	–
CO[C@@]1(NC(=O)Cc2cccs2)C(=O)N2C(C(=O)O)=C(COC(N)=O)CS[C@@H]21 [CEFOXITIN]	512 (≈ 1200 µM)	512 (≈ 1200 µM)	512 (≈ 1200 µM)	512 (≈ 1200 µM)	–	–	–	–	8 (≈ 18.7 µM)	–	8 (≈ 18.7 µM)	–
